In ChEMBL document CHEMBL3853331, “Preparation, Antiepileptic Activity, and Cardiovascular Safety of Dihydropyrazoles as Brain-Penetrant T-Type Calcium Channel Blockers” (J Med Chem, 2016):
In brackets after ≈: the same amount, converted by molar mass.

Legend:
Rattus norvegicus [1] = assay: Anticonvulsant activity in WAG/Rij rat model of generalized nonconvulsive absence-like epilepsy assessed as decrease in number of spontaneous seizures at 100 mg/kg, po administered as single dose at beginning of nocturnal active phase measured over 12 hrs by radiotelometry relative to vehicle control
[2] = Drug uptake in Wistar rat CSF at 10 mg/kg, po measured after 1 hr; assay type: ADME, organism-based, Cerebrospinal fluid; details: read-out: Drug uptake
In short: (§1)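 Male Wistar rats given oral doses of 10, 30 or 100 mg/kg. Plasma, brain and CSF collected at 1 h, and at 3 h for the 10 mg/kg dose; compound concentrations measured in each.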

[3] = Fraction unbound in human plasma; assay type: ADME, cell-free
[4] = Volume of distribution at steady state in Wistar rat plasma at 0.2 mg/kg, iv; assay type: ADME, organism-based; details: read-out: Vdss
[5] = Oral bioavailability in Wistar rat plasma at 2 mg/kg; assay type: ADME, organism-based
[6] = molecular target: Voltage-dependent T-type calcium channel subunit alpha-1G (Homo sapiens, UniProt O43497); assay: Inhibition of human T-type calcium channel Cav3.1 expressed in CHO cells assessed as inhibition of calcium tail current at -60 mV holding potential measured after 150 secs by QPatch assay; assay type: cell-based
In short: (§2)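 CHO cells stably expressing human Cav3.1, Cav3.2 or Cav3.3, automated QPatch recording. 3-ms depolarization to +20 mV from a holding potential of -90 or -60 mV. Ca2+ tail current measured at -60 mV. Cs-glutamate internal and TEA-Cl external solution with 5 mM Ca2+. Effect read 150 s after application.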

[7] = Metabolic stability in rat microsomes measured per mg protein; assay type: ADME, Microsome
Rattus norvegicus [8] = assay: Anticonvulsant activity in WAG/Rij rat model of generalized nonconvulsive absence-like epilepsy assessed as decrease in spontaneous seizures at 100 mg/kg, po administered as single dose at beginning of nocturnal active phase measured over 4 hrs by radiotelometry relative to vehicle control
Cytochrome P450 2C9 = Cytochrome P450 2C9 (Homo sapiens, UniProt P11712); assay: Inhibition of CYP2C9 (unknown origin); assay type: ADME
Rattus norvegicus [9] = assay: Cardiovascular toxicity in spontaneously hypertensive rat assessed as reduction in mean […] pressure after 18 hrs at 100 mg/kg, po; assay type: organism-based; details: in vivo
In short: (§3)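 Conscious, freely moving male spontaneously hypertensive rats with telemetry recording MAP, HR and ECG. Single oral dose (5 ml/kg) given as a suspension in 0.5% w/v methylcellulose in water, in the morning during the sleep phase. Vehicle controls run in parallel, n = 8 per group.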

[10] = molecular target: Voltage-dependent T-type calcium channel subunit alpha-1H (Homo sapiens, UniProt O95180); assay: Inhibition of human T-type calcium channel Cav3.2 expressed in CHO cells assessed as inhibition of calcium tail current at -90 mV holding potential measured after 150 secs by QPatch assay; assay type: cell-based
In short: as §2

[11] = Clearance in Wistar rat plasma at 0.2 mg/kg, iv administered 2 hrs after aminobenzotriazol-treatment; assay type: ADME, organism-based
In short: (§4)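 Male Wistar rats dosed iv at 0.2 mg/kg or po at 2 mg/kg. In the inhibited arm, the broad CYP inhibitor aminobenzotriazol was given orally 2 h before dosing. Clearance, Vss and half-life derived from plasma concentrations after the iv dose; Cmax and Tmax from the po dose.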

[12] = molecular target: T1, Voltage-dependent T-type calcium channel subunit alpha-1I (Homo sapiens, UniProt Q9P0X4); assay: Inhibition of human T-type calcium channel Cav3.3 expressed in CHO cells assessed as inhibition of calcium tail current at -90 mV holding potential measured after 150 secs by QPatch assay; assay type: cell-based
In short: as §2

Cytochrome P450 3A4 = Cytochrome P450 3A4 (Homo sapiens, UniProt P08684); assay: Inhibition of CYP3A4 (unknown origin) using midazolam as substrate; assay type: ADME
[13] = Drug uptake in Wistar rat CSF at 30 mg/kg, po measured after 1 hr; assay type: ADME, organism-based, Cerebrospinal fluid; details: read-out: Drug uptake
In short: as §1

Rattus norvegicus [14] = assay: Cardiovascular toxicity in spontaneously hypertensive rat assessed as reduction in heart rate at 100 mg/kg, po within 6 hrs post dose; assay type: organism-based; details: in vivo
In short: as §3

Rattus norvegicus [15] = assay: Anticonvulsant activity in WAG/Rij rat model of generalized nonconvulsive absence-like epilepsy assessed as decrease in duration of spontaneous seizures at 100 mg/kg, po administered as single dose at beginning of nocturnal active phase measured over 4 hrs by radiotelometry relative to vehicle control
Rattus norvegicus [16] = assay: Cardiovascular toxicity in spontaneously hypertensive rat assessed as induction of AV block type 2 at 100 mg/kg, po by telemetry method; assay type: organism-based; details: in vivo
In short: as §3

[17] = Tmax in Beagle dog plasma at 10 mg/kg, po; assay type: ADME, organism-based, Canis lupus familiaris
[18] = Aqueous solubility of the compound at pH 7 by UV-HPLC method; assay type: physicochemical
In short: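 Compound dispensed from a 10 mM DMSO stock and the solvent evaporated. Residue stirred 24 h at room temperature in buffer: citrate (55 mM) pH 4.0 or phosphate (67 mM) pH 7.0. Mixture filtered by centrifugation. Filtrate concentration measured by HPLC-UV against calibration solutions.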

[19] = Intrinsic clearance in rat hepatocytes; assay type: ADME, cell-based, Hepatocyte
[20] = Unbound drug level in Wistar rat brain at 100 mg/kg, po measured after 1 hr; assay type: ADME, organism-based; details: in vivo
[21] = molecular target: T1, Voltage-dependent T-type calcium channel subunit alpha-1I; assay: Inhibition of human T-type calcium channel Cav3.3 expressed in CHO cells assessed as inhibition of calcium tail current at -60 mV holding potential measured after 150 secs by QPatch assay; assay type: cell-based
In short: as §2

Rattus norvegicus [22] = organism: Rattus norvegicus; assay: Inhibition of Wistar rat brain neuronal sodium channel assessed as reduction in peak inward current at 10 uM measured during first peak
In short: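 Cortical neurons from E18 Wistar rat embryos, cultured 9-15 days, recorded by manual patch clamp from a holding potential of -80 mV. K+ currents: one 50-ms step to 0 mV, fast as peak outward and slow as end-of-pulse current. Na+ currents: train of fifteen 10-ms steps to 0 mV, peak inward current read at the first and last pulses. Effects read at least 180 s after application.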

[23] = Fraction unbound in rat plasma; assay type: ADME, cell-free
MDR1 = assay: Apparent permeability across apical to basolateral side in MDCK cells expressing MDR1 (unknown origin) at 1 uM; assay type: ADME, cell-based, Canis lupus familiaris; details: dog
In short: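 MDR1-transfected MDCK cell monolayers. Compound tested at 1 µM. Apparent permeability measured in both directions, apical to basolateral and basolateral to apical. Efflux ratio taken from the two directional permeabilities.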

[24] = Clearance in Wistar rat plasma at 0.2 mg/kg, iv; assay type: ADME, organism-based
In short: as §4

[25] = molecular target: T1, Voltage-dependent T-type calcium channel subunit alpha-1I; assay: Inhibition of T-type calcium channel Cav3.3 (unknown origin) expressed in HEK293 cells assessed as calcium influx by Fluo-4-AM dye-based FLIPR assay; assay type: cell-based
In short: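 HEK293 cells stably expressing the channel, seeded overnight and loaded 1 h at 37°C with 3 µM Fluo-4-AM. Compounds given as a 3-fold dilution series from 10 µM to 0.05 nM and incubated 3 min. For T-type channels, dilutions in TEAC buffer and stimulation with 10 mM final CaCl2. For Cav1.2, dilutions in assay buffer and stimulation with 20 mM final KCl. IC50 from area under the fluorescence trace against vehicle; mean of at least two experiments.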

Rattus norvegicus [26] = assay: Cardiotoxicity in rat assessed as QT prolongation at 100 mg/kg by electrophysiology method; assay type: toxicity, organism-based; details: in vivo
In short: as §3

T1 sequence (Q9P0X4 whole entry): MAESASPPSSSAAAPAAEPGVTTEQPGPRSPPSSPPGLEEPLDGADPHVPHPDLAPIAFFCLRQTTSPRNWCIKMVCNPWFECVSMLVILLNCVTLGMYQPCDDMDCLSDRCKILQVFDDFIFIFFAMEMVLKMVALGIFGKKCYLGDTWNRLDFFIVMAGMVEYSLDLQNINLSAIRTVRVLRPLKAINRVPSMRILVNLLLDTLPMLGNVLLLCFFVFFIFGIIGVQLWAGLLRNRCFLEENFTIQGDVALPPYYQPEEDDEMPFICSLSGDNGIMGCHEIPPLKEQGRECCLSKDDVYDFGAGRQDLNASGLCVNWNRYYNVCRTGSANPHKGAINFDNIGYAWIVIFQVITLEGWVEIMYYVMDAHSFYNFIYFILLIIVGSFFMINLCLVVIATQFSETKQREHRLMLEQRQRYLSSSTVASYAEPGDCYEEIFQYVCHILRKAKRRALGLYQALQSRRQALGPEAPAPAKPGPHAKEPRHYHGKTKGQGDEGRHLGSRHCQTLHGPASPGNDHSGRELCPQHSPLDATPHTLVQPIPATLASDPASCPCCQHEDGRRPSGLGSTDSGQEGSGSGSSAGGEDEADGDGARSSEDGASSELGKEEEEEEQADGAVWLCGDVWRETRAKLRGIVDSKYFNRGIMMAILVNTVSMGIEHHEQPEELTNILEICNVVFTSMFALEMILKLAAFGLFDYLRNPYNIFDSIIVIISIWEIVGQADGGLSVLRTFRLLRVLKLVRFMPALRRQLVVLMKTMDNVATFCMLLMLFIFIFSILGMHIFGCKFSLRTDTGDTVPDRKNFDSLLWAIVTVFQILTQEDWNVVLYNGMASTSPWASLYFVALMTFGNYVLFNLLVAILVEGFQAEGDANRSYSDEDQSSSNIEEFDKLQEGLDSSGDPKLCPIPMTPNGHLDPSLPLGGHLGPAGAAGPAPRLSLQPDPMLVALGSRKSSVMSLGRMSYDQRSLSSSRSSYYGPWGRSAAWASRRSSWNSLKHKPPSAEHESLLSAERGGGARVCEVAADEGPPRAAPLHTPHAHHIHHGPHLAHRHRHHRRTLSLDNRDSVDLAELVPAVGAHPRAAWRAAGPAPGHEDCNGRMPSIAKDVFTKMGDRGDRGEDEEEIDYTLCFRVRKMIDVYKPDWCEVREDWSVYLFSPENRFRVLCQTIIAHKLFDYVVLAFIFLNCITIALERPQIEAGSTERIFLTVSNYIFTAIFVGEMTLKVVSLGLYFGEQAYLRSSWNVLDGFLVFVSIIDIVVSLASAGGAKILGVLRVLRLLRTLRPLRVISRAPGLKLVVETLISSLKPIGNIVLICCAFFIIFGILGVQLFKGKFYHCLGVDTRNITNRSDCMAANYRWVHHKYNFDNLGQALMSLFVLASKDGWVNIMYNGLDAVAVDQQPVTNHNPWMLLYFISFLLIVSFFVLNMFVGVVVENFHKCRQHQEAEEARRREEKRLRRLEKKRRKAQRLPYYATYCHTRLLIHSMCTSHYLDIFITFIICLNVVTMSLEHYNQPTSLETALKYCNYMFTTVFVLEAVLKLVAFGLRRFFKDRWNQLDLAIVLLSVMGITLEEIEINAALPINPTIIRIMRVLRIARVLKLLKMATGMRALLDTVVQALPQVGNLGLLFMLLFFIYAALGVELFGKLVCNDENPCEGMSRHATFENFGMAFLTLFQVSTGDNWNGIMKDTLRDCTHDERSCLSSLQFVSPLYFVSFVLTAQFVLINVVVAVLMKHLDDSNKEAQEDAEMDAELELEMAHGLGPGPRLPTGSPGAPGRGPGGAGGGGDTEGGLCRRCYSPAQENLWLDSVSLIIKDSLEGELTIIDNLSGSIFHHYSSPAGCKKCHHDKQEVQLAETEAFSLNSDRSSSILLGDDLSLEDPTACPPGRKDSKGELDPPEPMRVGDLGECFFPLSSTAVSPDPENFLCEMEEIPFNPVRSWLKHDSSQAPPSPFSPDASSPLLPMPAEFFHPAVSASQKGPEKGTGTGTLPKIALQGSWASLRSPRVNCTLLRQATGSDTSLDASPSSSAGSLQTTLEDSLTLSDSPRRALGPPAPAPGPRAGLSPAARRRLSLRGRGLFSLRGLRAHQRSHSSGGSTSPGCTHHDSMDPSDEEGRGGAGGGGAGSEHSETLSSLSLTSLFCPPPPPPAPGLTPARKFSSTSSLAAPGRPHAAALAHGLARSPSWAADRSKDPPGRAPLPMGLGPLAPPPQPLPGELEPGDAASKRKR
Sequence of Voltage-dependent T-type calcium channel subunit alpha-1G (O43497 whole entry): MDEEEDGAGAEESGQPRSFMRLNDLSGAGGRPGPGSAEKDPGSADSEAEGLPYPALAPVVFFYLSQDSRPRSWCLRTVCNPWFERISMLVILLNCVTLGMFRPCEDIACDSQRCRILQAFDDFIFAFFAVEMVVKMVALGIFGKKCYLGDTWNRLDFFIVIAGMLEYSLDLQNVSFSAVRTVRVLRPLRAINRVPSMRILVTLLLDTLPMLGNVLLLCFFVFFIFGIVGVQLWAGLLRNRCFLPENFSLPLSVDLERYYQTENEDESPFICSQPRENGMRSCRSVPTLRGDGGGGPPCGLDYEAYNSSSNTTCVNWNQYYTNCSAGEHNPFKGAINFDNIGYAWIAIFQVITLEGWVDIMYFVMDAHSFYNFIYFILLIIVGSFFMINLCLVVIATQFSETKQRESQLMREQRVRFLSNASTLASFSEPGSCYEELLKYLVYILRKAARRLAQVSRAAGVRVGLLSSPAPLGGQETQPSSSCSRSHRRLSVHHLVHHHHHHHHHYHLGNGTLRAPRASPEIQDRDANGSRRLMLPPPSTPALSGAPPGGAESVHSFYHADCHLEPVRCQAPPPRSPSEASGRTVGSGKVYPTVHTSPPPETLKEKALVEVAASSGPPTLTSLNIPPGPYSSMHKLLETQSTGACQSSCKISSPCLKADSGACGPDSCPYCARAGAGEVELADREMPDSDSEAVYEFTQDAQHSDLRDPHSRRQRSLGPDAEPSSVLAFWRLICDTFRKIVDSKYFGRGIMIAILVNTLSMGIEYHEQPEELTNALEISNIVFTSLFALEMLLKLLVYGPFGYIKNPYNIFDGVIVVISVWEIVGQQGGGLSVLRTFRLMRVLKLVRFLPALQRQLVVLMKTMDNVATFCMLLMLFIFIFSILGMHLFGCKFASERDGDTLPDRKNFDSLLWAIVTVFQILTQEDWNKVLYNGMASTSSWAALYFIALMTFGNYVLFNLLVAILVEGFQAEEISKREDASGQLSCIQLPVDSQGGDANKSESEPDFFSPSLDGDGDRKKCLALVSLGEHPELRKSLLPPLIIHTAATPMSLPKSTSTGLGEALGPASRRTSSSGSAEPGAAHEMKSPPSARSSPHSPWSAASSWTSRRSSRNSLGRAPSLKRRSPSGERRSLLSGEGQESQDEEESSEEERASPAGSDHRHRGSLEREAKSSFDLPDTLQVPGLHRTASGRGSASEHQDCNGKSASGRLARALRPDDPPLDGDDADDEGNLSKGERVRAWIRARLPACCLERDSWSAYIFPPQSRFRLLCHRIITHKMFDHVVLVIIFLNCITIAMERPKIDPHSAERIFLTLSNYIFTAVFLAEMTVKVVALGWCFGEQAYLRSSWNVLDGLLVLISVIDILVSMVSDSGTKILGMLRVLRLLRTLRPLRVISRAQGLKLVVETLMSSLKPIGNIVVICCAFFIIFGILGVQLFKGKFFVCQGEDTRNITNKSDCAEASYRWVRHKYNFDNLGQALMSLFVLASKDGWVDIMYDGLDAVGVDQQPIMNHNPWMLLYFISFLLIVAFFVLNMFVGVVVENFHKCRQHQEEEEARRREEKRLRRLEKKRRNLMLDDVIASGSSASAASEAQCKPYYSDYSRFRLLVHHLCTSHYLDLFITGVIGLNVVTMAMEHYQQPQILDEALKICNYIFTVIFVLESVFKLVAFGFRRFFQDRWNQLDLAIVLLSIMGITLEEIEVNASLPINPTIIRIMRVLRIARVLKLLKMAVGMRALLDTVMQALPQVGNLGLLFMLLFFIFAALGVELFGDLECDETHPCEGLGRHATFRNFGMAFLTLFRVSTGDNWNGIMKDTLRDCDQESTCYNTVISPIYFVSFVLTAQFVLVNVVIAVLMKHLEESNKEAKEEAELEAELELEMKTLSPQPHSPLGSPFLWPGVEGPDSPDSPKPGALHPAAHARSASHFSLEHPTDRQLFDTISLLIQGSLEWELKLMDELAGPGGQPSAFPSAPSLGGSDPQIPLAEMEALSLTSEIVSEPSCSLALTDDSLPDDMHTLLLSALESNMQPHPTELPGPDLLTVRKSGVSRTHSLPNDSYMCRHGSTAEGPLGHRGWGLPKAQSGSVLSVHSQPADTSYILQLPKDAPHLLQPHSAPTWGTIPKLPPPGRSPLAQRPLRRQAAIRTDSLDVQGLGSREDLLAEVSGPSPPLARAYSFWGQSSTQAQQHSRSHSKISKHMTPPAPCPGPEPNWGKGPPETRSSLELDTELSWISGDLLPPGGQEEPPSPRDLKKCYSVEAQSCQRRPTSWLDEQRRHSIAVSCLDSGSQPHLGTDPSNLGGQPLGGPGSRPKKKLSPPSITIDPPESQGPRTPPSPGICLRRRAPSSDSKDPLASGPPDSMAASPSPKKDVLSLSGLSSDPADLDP
Sequence of Cytochrome P450 2C9 (P11712 whole entry): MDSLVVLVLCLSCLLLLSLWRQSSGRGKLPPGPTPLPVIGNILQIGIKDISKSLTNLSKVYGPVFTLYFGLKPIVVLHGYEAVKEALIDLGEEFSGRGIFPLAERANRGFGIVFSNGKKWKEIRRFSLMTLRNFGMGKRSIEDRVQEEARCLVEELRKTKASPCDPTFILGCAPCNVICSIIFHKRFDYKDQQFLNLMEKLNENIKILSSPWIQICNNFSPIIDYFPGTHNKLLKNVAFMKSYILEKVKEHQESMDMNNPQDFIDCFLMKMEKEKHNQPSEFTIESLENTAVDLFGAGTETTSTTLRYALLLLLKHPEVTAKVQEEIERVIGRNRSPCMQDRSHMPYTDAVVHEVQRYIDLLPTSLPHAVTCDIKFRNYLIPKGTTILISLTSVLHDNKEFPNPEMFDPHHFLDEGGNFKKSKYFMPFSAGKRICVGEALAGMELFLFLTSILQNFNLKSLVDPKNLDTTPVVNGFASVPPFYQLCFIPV

concentration at 1 h [2]: 19 nM
fraction unbound [3]: 0.02
Vd [4]: 23 L/kg
bioavailability [5]: 4%
IC50 [6]: 450 nM
microsomal CLint [7]: 104 µL/min/mg
IC50 (Cytochrome P450 2C9): 1800 nM
IC50 [10]: 1700 nM
clearance [11]: 1.6 mL/min/kg
IC50 [12]: 7000 nM
IC50 (Cytochrome P450 3A4): 18000 nM
concentration at 1 h [13]: 47 nM
Tmax [17]: 45 min
solubility [18]: 2 µg/mL (≈ 5.29 µM)
CLH [19]: 5.7 µL/min
Drug uptake(free) [20]: 128 nM
IC50 [21]: 2000 nM
inhibition (Rattus norvegicus [22]): 15%
fraction unbound [23]: 0.03
Papp A→B at 1 µM (MDR1): 45 ×10⁻⁶ cm/s
clearance [24]: 110 mL/min/kg
IC50 [25]: 340 nM
SMILES: O=C(Nc1ccc(F)cc1)N1N=C(c2ccncc2)CC1c1ccc(F)cc1 (centres undefined)
inhibition in vivo at 100 mg/kg (Rattus norvegicus [1]): 63.5%
inhibition in vivo at 100 mg/kg (Rattus norvegicus [8]): > 99%
Activity (Rattus norvegicus [9]): Non-Toxic
Activity (Rattus norvegicus [14]): Non-Toxic
inhibition in vivo at 100 mg/kg (Rattus norvegicus [15]): > 99%
Activity (Rattus norvegicus [16]): Toxic
Activity (Rattus norvegicus [26]): Non-Toxic
